In ChEMBL document CHEMBL3351483, “Desmethyl macrolides: synthesis and evaluation of 4-desmethyl telithromycin” (ACS Med Chem Lett, 2014):
Values after ≈ are worked out from the molar mass of the structure shown.

What was measured:
Escherichia coli [1] = test: Antimicrobial activity against tolC-negative wild type Escherichia coli DK/pKK3535; format: functional
Summary of the method: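 MIC determined against E. coli DK/pKK3535, a tolC(−) strain that lacks the outer-membrane TolC efflux pump, which recognizes antibacterial drugs, and that carries wild-type ribosomes.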

Staphylococcus aureus [2] = test: Antimicrobial activity against Staphylococcus aureus UCN14 harboring ribosome A2058T mutant; format: functional
Escherichia coli [3] = test: Antimicrobial activity against tolC-negative Escherichia coli DK/2058G harboring ribosome A2058G mutant; format: functional
Summary of the method: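 MIC determination in a tolC(−) E. coli strain lacking the outer-membrane efflux pump, carrying a mixed ribosome population of wild-type and A2058G mutant at about 1:1.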

Staphylococcus aureus [4] = test: Antimicrobial activity against Staphylococcus aureus ATCC 33591 harboring ermA gene; format: functional
Bacterial 70S ribosome = test: Binding affinity to Escherichia coli ribosomes after 2 hrs by fluorescence polarization assay in presence of BODIPY-labeled erythromycin A
Summary of the method: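 Competitive fluorescence polarization binding assay with isolated E. coli ribosomes and BODIPY-labelled erythromycin as the displaced probe; dissociation constant (Kd) derived from probe displacement.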

Escherichia coli [5] = test: Antimicrobial activity against Escherichia coli SQ171/2058G harboring ribosome A2058G mutant; format: functional
[6] = Selectivity ratio of MIC for Escherichia coli […] harboring ribosome A2058G mutant to MIC for tolC-negative wild type Escherichia coli DK/pKK3535; format: functional

Row | Compound | MIC (Escherichia coli [1]) [µg/mL] | MIC (Staphylococcus aureus [2]) [µg/mL] | MIC (Escherichia coli [3]) [µg/mL] | MIC (Staphylococcus aureus [4]) [µg/mL] | Kd (Bacterial 70S ribosome) [nM] | MIC (Escherichia coli [5]) [µg/mL] | Selectivity ratio [6]
1 | CC[C@H]1OC(=O)[C@H](C)C(=O)[C@H](C)[C@@H](O[C@@H]2O[C@H](C)C[C@H](N(C)C)[C@H]2O)[C@](C)(OC)C[C@@H](C)C(=O)[C@H](C)[C@H]2N(CCCCn3cnc(-c4cccnc4)c3)C(=O)O[C@]12C [TELITHROMYCIN] | 0.5 (≈ 0.616 µM) | > 256 | 4 (≈ 4.93 µM) | > 128 | 6.4 | > 256 | 
2 | CC[C@H]1OC(=O)[C@H](C)C(=O)C[C@@H](O[C@@H]2O[C@H](C)C[C@H](N(C)C)[C@H]2O)[C@](C)(OC)C[C@@H](C)C(=O)[C@H](C)[C@H]2N(CCCCn3cnc(-c4cccnc4)c3)C(=O)O[C@]12C | 0.5 (≈ 0.627 µM) | > 128 | 1 (≈ 1.25 µM) | > 128 | 6.4 | > 256 | 4
